In brackets after ≈: the same amount, converted by molar mass.
Legend:
[1] = test system: Staphylococcus aureus; test: Antibacterial activity against methicillin-resistant Staphylococcus aureus subsp. aureus Rosenbach 1884; format: functional
Outline: (§1)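 In vitro testing against MRSA by standard techniques, following the Spanish Society of Clinical Microbiology and Infectious Diseases (SEIMC) recommended protocol. MIC and MBC were determined, with concentrations compared in double (twofold) dilution steps.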

[2] = test system: Staphylococcus aureus; test: Bactericidal activity against methicillin-resistant Staphylococcus aureus subsp. aureus Rosenbach 1884; format: functional; outline: as §1

Structure (SMILES) | MIC [1] | MBC [2]
CC1(C)[C@H](C(=O)O[C@H](C#N)c2cccc(Oc3ccccc3)c2)[C@@H]1/C=C(\Cl)C(F)(F)F [GAMMA-CYHALOTHRIN] | > 512 µg/mL | > 512 µg/mL
CO[C@@]12[C@H](COC(N)=O)C3=C(C(=O)C(C)=C(N)C3=O)N1C[C@@H]1N[C@@H]12 [MITOMYCIN] | 0.5 µg/mL (≈ 1.5 µM) | 4 µg/mL (≈ 12 µM)
O=C(O)c1cn(C2CC2)c2cc(F)c(F)cc2c1=O | 64 µg/mL (≈ 241 µM) | > 512 µg/mL
CN(Cc1cccc2ccccc12)c1cc2c(cc1F)c(=O)c(C(=O)O)cn2C1CC1 | 1 µg/mL (≈ 2.4 µM) | 128 µg/mL (≈ 307 µM)
COc1cc2c(cc1OC)CN(c1cc3c(cc1F)c(=O)c(C(=O)O)cn3C1CC1)CC2 | 1 µg/mL (≈ 2.28 µM) | 128 µg/mL (≈ 292 µM)
Cc1nccn1-c1cc2c(cc1F)c(=O)c(C(=O)O)cn2C1CC1 | 32 µg/mL (≈ 97.8 µM) | > 512 µg/mL
Nc1nnc(-c2cccc(Cl)c2Cl)c(N)n1 [LAMOTRIGINE] | > 512 µg/mL | > 512 µg/mL
O=C(O)c1cn(C2CC2)c2cc(N3CCNCC3)c(F)cc2c1=O [CIPROFLOXACIN] | 0.5 µg/mL (≈ 1.51 µM) | 256 µg/mL (≈ 773 µM)
O=C(O)c1cn(C2CC2)c2cc(Cl)c(F)cc2c1=O | 32 µg/mL (≈ 114 µM) | 512 µg/mL (≈ 1820 µM)

— ChEMBL document CHEMBL4190280, “Topological pattern for the search of new active drugs against methicillin resistant Staphylococcus aureus” (2017)
